We go through 35 compounds from ChEMBL document CHEMBL1821580, “Design, synthesis and bioevaluation of novel candidate selective estrogen receptor modulators” (Eur J Med Chem, 2011).

In one assay the test system is MOLT-4. Nature of the assay: Cytostatic activity against human Molt4/C8 cells after 3 days by coulter counter assay. The format is functional, cell-based. The settings on record: MOLT-4, 72 h. Put shortly:
(§1)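 Tumor cells seeded in 96-well plates and exposed to a range of compound concentrations. Exposure was 2 days for L1210 and 3 days for Molt4/C8 and CEM. Cell number was counted on a Coulter particle counter. IC50 is the concentration inhibiting proliferation by 50%. Run in triplicate.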

The next assay has as its system CCRF-CEM. Nature of the assay: Cytostatic activity against human CEM cells after 3 days by coulter counter assay. It is filed as functional, cell-based. Conditions: 72 h. Put shortly:
as §1

The subject of another assay is L1210. Nature of the assay: Cytostatic activity against mouse L1210 cells after 2 days by coulter counter assay. The format is functional, cell-based. The settings on record: L1210, 48 h. The procedure, abridged: as §1
The test system of another assay is MCF7. Nature of the assay: Cytotoxicity activity against human MCF7 cells by MTS assay. It is filed as functional, cell-based. Put shortly: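 MCF-7 cells in DMEM with 10% heat-inactivated FBS, seeded at 30,000 cells/well in 24-well plates. After compound treatment, viability was read by MTS assay (CellTiter 96 AQueous). Run in triplicate.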
Assay [1] concerns the target T1, Estrogen receptor (Homo sapiens) (UniProt P03372).
T1 sequence (whole entry): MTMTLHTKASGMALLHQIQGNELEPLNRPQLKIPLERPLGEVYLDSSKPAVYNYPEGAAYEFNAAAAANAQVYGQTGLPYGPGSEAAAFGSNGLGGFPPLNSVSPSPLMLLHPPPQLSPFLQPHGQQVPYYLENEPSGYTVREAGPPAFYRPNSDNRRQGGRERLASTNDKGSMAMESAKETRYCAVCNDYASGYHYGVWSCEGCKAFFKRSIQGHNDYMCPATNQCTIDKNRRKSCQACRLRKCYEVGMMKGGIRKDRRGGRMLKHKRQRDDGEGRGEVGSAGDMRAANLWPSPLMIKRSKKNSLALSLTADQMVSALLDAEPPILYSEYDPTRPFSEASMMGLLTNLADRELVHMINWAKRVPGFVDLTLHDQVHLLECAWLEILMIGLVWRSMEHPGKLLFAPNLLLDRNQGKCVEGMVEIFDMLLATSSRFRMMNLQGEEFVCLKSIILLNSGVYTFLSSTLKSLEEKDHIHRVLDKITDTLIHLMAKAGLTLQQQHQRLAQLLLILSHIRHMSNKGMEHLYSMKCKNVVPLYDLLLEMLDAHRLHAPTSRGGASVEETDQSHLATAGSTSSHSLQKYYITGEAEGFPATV
Nature of the assay: Binding affinity to estrogen receptor alpha in human MCF7 cells assessed as NR peptide-ERalpha complex formation at 25 uM by colorimetric ELISA. It is filed as cell-based.

Assay [2] deals with T1, Estrogen receptor (Homo sapiens). The assay is described as follows: Binding affinity to estrogen receptor alpha in human MCF7 cells assessed as NR peptide-ERalpha complex formation at 2.5 uM by colorimetric ELISA. The format is cell-based.

Calls of active or inactive are those of the source. The rule behind the calls is not given here.

As for `Oc1ccc2ccccc2c1C(c1ccccc1)N1CCC(O)CC1` (configuration not stated), the half-inhibitory concentration (IC50) is 43 µM with MOLT-4, 36 µM with CCRF-CEM and 50 µM with L1210.

For the compound `COc1ccc(C(c2c(O)ccc3ccccc23)N2CCC(O)CC2)cc1` (configuration not stated), the values for the half-maximal inhibitory concentration (IC50) in the assay on MOLT-4, in the assay with CCRF-CEM and with L1210 were 35 µM, 14 µM and 42 µM, respectively.

As for `Oc1ccc2ccccc2c1C(c1ccc(Cl)c(Cl)c1)N1CCC(O)CC1` (configuration not stated), the results for the IC50 in the assay with MOLT-4, in the assay on CCRF-CEM and in the assay with L1210 were 36 µM, 17 µM and 43 µM, respectively.

With `CC(=O)OC1CCN(C(c2ccc3c(c2)OCO3)c2c(O)ccc3ccccc23)CC1` (configuration not stated), the IC50 stood at 69 µM with MOLT-4, 51 µM in the assay on CCRF-CEM and 48 µM in the assay with L1210.

Consider `CC(=O)OC1CCN(C(c2ccccn2)c2c(O)ccc3ccccc23)CC1` (configuration not stated), for which the 50% inhibitory concentration (IC50) with MOLT-4 came out at 49 µM; in the assay with CCRF-CEM, 55 µM; with L1210 it was 92 µM.

The compound `CN(C)CCOc1ccc(Cc2c(O)ccc3ccccc23)cc1` yielded an IC50 in the assay on MCF7 of 10.2 µM.

The compound `CCN(CC)CCOc1ccc(Cc2c(O)ccc3ccccc23)cc1` returned an IC50 with MCF7 of 6.2 µM.

In the assay on MCF7, `CC(C)N(CCOc1ccc(Cc2c(O)ccc3ccccc23)cc1)C(C)C` yielded an IC50 of 7.54 µM.

For `Oc1ccc2ccccc2c1Cc1ccc(OCCN2CCCC2)cc1`, the half-inhibitory concentration (IC50) in the assay with MCF7 worked out at 6.71 µM.

In the assay on MCF7, `Oc1ccc2ccccc2c1Cc1ccc(OCCN2CCCCC2)cc1` came in with an IC50 of 6.82 µM.

For the compound `Oc1ccc2ccccc2c1Cc1ccc(OCCN2CCOCC2)cc1`, in the assay on MCF7, the IC50 was greater than 25 µM.

Regarding `CC1CCN(CCOc2ccc(Cc3c(O)ccc4ccccc34)cc2)CC1`, in the assay on MCF7, the IC50 is 4.38 µM. Moreover, the outcome in assay [1] and in assay [2] was Active.

`Oc1ccc2ccccc2c1Cc1ccc(OCCN2CCCCCC2)cc1` gave an IC50 with MCF7 of 6.21 µM.

`CN(C)CCOc1ccc(C(c2c(O)ccc3ccccc23)N2CCC(O)CC2)cc1` (racemic) came in with an IC50 in the assay on MCF7 of 22.6 µM. Compared with the last compound, the IC50 is about 3.6-fold higher.

In turn, `CCN(CC)CCOc1ccc(C(c2c(O)ccc3ccccc23)N2CCC(O)CC2)cc1` (racemic) yielded an IC50 in the assay on MCF7 of 19 µM. This IC50 and that of the compound before are within 1.5-fold of each other.

In the assay on MCF7, `CC(C)N(CCOc1ccc(C(c2c(O)ccc3ccccc23)N2CCC(O)CC2)cc1)C(C)C` (racemic) had an IC50 of 52.3 µM.

Take `Oc1ccc2ccccc2c1C(c1ccc(OCCN2CCCC2)cc1)N1CCC(O)CC1` (racemic): the IC50 in the assay with MCF7 stood at 37.5 µM.

Take `Oc1ccc2ccccc2c1C(c1ccc(OCCN2CCCCC2)cc1)N1CCC(O)CC1` (racemic): the 50% inhibitory concentration (IC50) with MCF7 worked out at 36.4 µM.

Compound `Oc1ccc2ccccc2c1C(c1ccc(OCCN2CCOCC2)cc1)N1CCC(O)CC1` (racemic) yielded an IC50 with MCF7 of 424 µM.

`Oc1ccc2ccccc2c1C(c1ccncc1)N1CCC(O)CC1` (single isomer, unassigned; (+)): the values for the half-inhibitory concentration (IC50) with MOLT-4, with CCRF-CEM and in the assay on L1210 were 107 µM, 133 µM and 154 µM, respectively.

Turning to `Oc1ccc2ccccc2c1C(c1ccccn1)N1CCC(O)CC1` (single isomer, unassigned; (+)), the results for the half-maximal inhibitory concentration (IC50) in the assay on MOLT-4, in the assay on CCRF-CEM and with L1210 were 52 µM, 54 µM and 118 µM, respectively.

Consider `CC(=O)OC1CCN(C(c2ccccc2)c2c(O)ccc3ccccc23)CC1` (single isomer, unassigned; (+)), for which the figures for the IC50 in the assay with MOLT-4, in the assay on CCRF-CEM and in the assay on L1210 were 38 µM, 31 µM and 58 µM, respectively.

`CC(=O)OC1CCN(C(c2ccc(F)cc2)c2c(O)ccc3ccccc23)CC1` (single isomer, unassigned; (+)): the IC50 came out at 40 µM in the assay with MOLT-4, 27 µM in the assay with CCRF-CEM and 45 µM in the assay with L1210.

Take `CC(=O)OC1CCN(C(c2ccc(Cl)cc2)c2c(O)ccc3ccccc23)CC1` (single isomer, unassigned; (+)): the figures for the half-maximal inhibitory concentration (IC50) with MOLT-4, in the assay on CCRF-CEM and in the assay with L1210 were 35 µM, 28 µM and 41 µM, respectively.

Turning to `CC(=O)OC1CCN(C(c2ccc(C)cc2)c2c(O)ccc3ccccc23)CC1` (single isomer, unassigned; (+)), the IC50 with MOLT-4 was 47 µM; with CCRF-CEM it was 35 µM; with L1210 it was 45 µM.

As to `COc1ccc(C(c2c(O)ccc3ccccc23)N2CCC(OC(C)=O)CC2)cc1` (single isomer, unassigned; (+)), the concentration for half-maximal inhibition (IC50) amounted to 42 µM in the assay with MOLT-4, 22 µM with CCRF-CEM and 43 µM in the assay on L1210.

As to `CC(=O)OC1CCN(C(c2ccc(Cl)c(Cl)c2)c2c(O)ccc3ccccc23)CC1` (single isomer, unassigned; (+)), the 50% inhibitory concentration (IC50) in the assay with MOLT-4 is 34 µM; in the assay with CCRF-CEM it was 15 µM; in the assay on L1210, 31 µM.

Take `COc1ccc(C(c2c(O)ccc3ccccc23)N2CCC(OC(C)=O)CC2)cc1OC` (single isomer, unassigned; (+)): the IC50 in the assay on MOLT-4 turned out to be 12 µM; in the assay on CCRF-CEM, 24 µM; in the assay with L1210, 48 µM.

Consider `Oc1ccc2ccccc2c1C(c1ccc(F)cc1)N1CCC(O)CC1` (single isomer, unassigned; (-)), for which the IC50 with MOLT-4 stood at 41 µM; with CCRF-CEM, 24 µM; with L1210, 44 µM.

As for `Oc1ccc2ccccc2c1C(c1ccc(Cl)cc1)N1CCC(O)CC1` (single isomer, unassigned; (-)), the IC50 in the assay on MOLT-4 stood at 33 µM; in the assay on CCRF-CEM, 19 µM; in the assay on L1210, 46 µM.

As for `Cc1ccc(C(c2c(O)ccc3ccccc23)N2CCC(O)CC2)cc1` (single isomer, unassigned; (-)), the half-inhibitory concentration (IC50) with MOLT-4 came to 39 µM; in the assay on CCRF-CEM, 29 µM; in the assay with L1210, 44 µM.

For `COc1ccc(C(c2c(O)ccc3ccccc23)N2CCC(O)CC2)cc1OC` (single isomer, unassigned; (-)), the half-maximal inhibitory concentration (IC50) was 18 µM in the assay with MOLT-4, 25 µM in the assay on CCRF-CEM and 50 µM in the assay with L1210.

In the case of `Oc1ccc2ccccc2c1C(c1ccc2c(c1)OCO2)N1CCC(O)CC1` (single isomer, unassigned; (-)), the figures for the IC50 with MOLT-4, in the assay with CCRF-CEM and in the assay with L1210 were 44 µM, 37 µM and 45 µM, respectively.

For the compound `CC(=O)OC1CCN(C(c2ccncc2)c2c(O)ccc3ccccc23)CC1` (single isomer, unassigned; (-)), the figures for the IC50 in the assay with MOLT-4, with CCRF-CEM and in the assay with L1210 were 59 µM, 79 µM and 80 µM, respectively.

In the case of `CC/C(=C(\c1ccccc1)c1ccc(OCCN(C)C)cc1)c1ccccc1` [TAMOXIFEN], in the assay with MCF7, the IC50 amounted to 31 µM.
